Experiments:
Format in all cases: ADME, organism-based
[1] = Biodistribution in NMRI mouse urine at 3.7 MBq/mL, iv after 2 mins by gamma counting; conditions: in vivo
Procedure, shortened: (§1)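 Male NMRI mice (30-40 g) under isoflurane (1.5-2.5% in oxygen) got 0.1 mL of HPLC-purified tracer diluted with 0.9% NaCl to 3.7 MBq/mL (ethanol ≤10%) via tail vein. Mice were decapitated at 2 or 60 min p.i., and organs, blood and urine were weighed and γ-counted. Values are background-corrected %ID or %ID/g, with blood mass taken as 7% of body mass.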

[2] = Biodistribution in NMRI mouse urine at 3.7 MBq/mL, iv after 60 mins by gamma counting; conditions: in vivo, 1 h; procedure, shortened: as §1
Kidney [3] = experiment: Biodistribution in NMRI mouse kidney at 3.7 MBq/mL, iv after 2 mins by gamma counting; conditions: in vivo; procedure, shortened: as §1
Kidney [4] = experiment: Biodistribution in NMRI mouse kidney at 3.7 MBq/mL, iv after 60 mins by gamma counting; conditions: in vivo, 1 h; procedure, shortened: as §1
Kidney [5] = experiment: Biodistribution in NMRI mouse kidney assessed per gram of tissue at 3.7 MBq/mL, iv after 2 mins by gamma counting; conditions: in vivo; procedure, shortened: as §1
Kidney [6] = experiment: Biodistribution in NMRI mouse kidney assessed per gram of tissue at 3.7 MBq/mL, iv after 60 mins by gamma counting; conditions: in vivo, 1 h; procedure, shortened: as §1
Kidney [7] = experiment: Drug level in NMRI mouse kidney assessed as standard uptake value at 3.7 MBq/mL, iv after 2 mins by gamma counting; conditions: in vivo
Procedure, shortened: (§2)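 Male NMRI mice (30-40 g) were anaesthetised with isoflurane. Each received 0.1 mL of HPLC-purified tracer, diluted in 0.9% NaCl to 3.7 MBq/mL (ethanol ≤10%), via a tail vein. Mice were decapitated at 2 or 60 min. Organs were dissected, weighed and γ-counted with background correction. SUV = (organ cpm/organ weight)/(total recovered counts/body weight). Blood mass was taken as 7% of body mass.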

Kidney [8] = experiment: Drug level in NMRI mouse kidney assessed as standard uptake value at 3.7 MBq/mL, iv after 60 mins by gamma counting; conditions: in vivo, 1 h; procedure, shortened: as §2
Liver [9] = experiment: Biodistribution in NMRI mouse liver at 3.7 MBq/mL, iv after 2 mins by gamma counting; conditions: in vivo; procedure, shortened: as §1
Liver [10] = experiment: Biodistribution in NMRI mouse liver at 3.7 MBq/mL, iv after 60 mins by gamma counting; conditions: in vivo, 1 h; procedure, shortened: as §1
Liver [11] = experiment: Biodistribution in NMRI mouse liver assessed per gram of tissue at 3.7 MBq/mL, iv after 2 mins by gamma counting; conditions: in vivo
Liver [12] = experiment: Biodistribution in NMRI mouse liver assessed per gram of tissue at 3.7 MBq/mL, iv after 60 mins by gamma counting; conditions: in vivo, 1 h; procedure, shortened: as §1
Liver [13] = experiment: Drug level in NMRI mouse liver assessed as standard uptake value at 3.7 MBq/mL, iv after 2 mins by gamma counting; conditions: in vivo; procedure, shortened: as §2
Liver [14] = experiment: Drug level in NMRI mouse liver assessed as standard uptake value at 3.7 MBq/mL, iv after 60 mins by gamma counting; conditions: in vivo, 1 h; procedure, shortened: as §2
[15] = Biodistribution in NMRI mouse spleen/pancreas at 3.7 MBq/mL, iv after 2 mins by gamma counting; conditions: in vivo; procedure, shortened: as §1
[16] = Biodistribution in NMRI mouse spleen/pancreas at 3.7 MBq/mL, iv after 60 mins by gamma counting; conditions: in vivo, 1 h; procedure, shortened: as §1
[17] = Biodistribution in NMRI mouse spleen/pancreas assessed per gram of tissue at 3.7 MBq/mL, iv after 2 mins by gamma counting; conditions: in vivo; procedure, shortened: as §1
[18] = Biodistribution in NMRI mouse spleen/pancreas assessed per gram of tissue at 3.7 MBq/mL, iv after 60 mins by gamma counting; conditions: in vivo, 1 h; procedure, shortened: as §1
[19] = Drug level in NMRI mouse spleen/pancreas assessed as standard uptake value at 3.7 MBq/mL, iv after 2 mins by gamma counting; conditions: in vivo; procedure, shortened: as §2
[20] = Drug level in NMRI mouse spleen/pancreas assessed as standard uptake value at 3.7 MBq/mL, iv after 60 mins by gamma counting; conditions: in vivo, 1 h; procedure, shortened: as §2
Lung [21] = experiment: Biodistribution in NMRI mouse lung at 3.7 MBq/mL, iv after 2 mins by gamma counting; conditions: in vivo; procedure, shortened: as §1
Lung [22] = experiment: Biodistribution in NMRI mouse lung at 3.7 MBq/mL, iv after 60 mins by gamma counting; conditions: in vivo, 1 h; procedure, shortened: as §1
Lung [23] = experiment: Biodistribution in NMRI mouse lung assessed per gram of tissue at 3.7 MBq/mL, iv after 2 mins by gamma counting; conditions: in vivo; procedure, shortened: as §1
Lung [24] = experiment: Biodistribution in NMRI mouse lung assessed per gram of tissue at 3.7 MBq/mL, iv after 60 mins by gamma counting; conditions: in vivo, 1 h; procedure, shortened: as §1
Lung [25] = experiment: Drug level in NMRI mouse lung assessed as standard uptake value at 3.7 MBq/mL, iv after 2 mins by gamma counting; conditions: in vivo; procedure, shortened: as §2
Lung [26] = experiment: Drug level in NMRI mouse lung assessed as standard uptake value at 3.7 MBq/mL, iv after 60 mins by gamma counting; conditions: in vivo, 1 h; procedure, shortened: as §2
Heart [27] = experiment: Biodistribution in NMRI mouse heart at 3.7 MBq/mL, iv after 2 mins by gamma counting; conditions: in vivo; procedure, shortened: as §1
Heart [28] = experiment: Biodistribution in NMRI mouse heart at 3.7 MBq/mL, iv after 60 mins by gamma counting; conditions: in vivo, 1 h; procedure, shortened: as §1
Heart [29] = experiment: Biodistribution in NMRI mouse heart assessed per gram of tissue at 3.7 MBq/mL, iv after 2 mins by gamma counting; conditions: in vivo; procedure, shortened: as §1
Heart [30] = experiment: Biodistribution in NMRI mouse heart assessed per gram of tissue at 3.7 MBq/mL, iv after 60 mins by gamma counting; conditions: in vivo, 1 h; procedure, shortened: as §1
Heart [31] = experiment: Drug level in NMRI mouse heart assessed as standard uptake value at 3.7 MBq/mL, iv after 2 mins by gamma counting; conditions: in vivo; procedure, shortened: as §2
Heart [32] = experiment: Drug level in NMRI mouse heart assessed as standard uptake value at 3.7 MBq/mL, iv after 60 mins by gamma counting; conditions: in vivo, 1 h; procedure, shortened: as §2
Intestine [33] = experiment: Biodistribution in NMRI mouse intestine at 3.7 MBq/mL, iv after 2 mins by gamma counting; conditions: in vivo; procedure, shortened: as §1
Intestine [34] = experiment: Biodistribution in NMRI mouse intestine at 3.7 MBq/mL, iv after 60 mins by gamma counting; conditions: in vivo, 1 h; procedure, shortened: as §1
Stomach [35] = experiment: Biodistribution in NMRI mouse stomach at 3.7 MBq/mL, iv after 2 mins by gamma counting; conditions: in vivo; procedure, shortened: as §1
Stomach [36] = experiment: Biodistribution in NMRI mouse stomach at 3.7 MBq/mL, iv after 60 mins by gamma counting; conditions: in vivo, 1 h; procedure, shortened: as §1
[37] = Biodistribution in NMRI mouse cerebrum at 3.7 MBq/mL, iv after 2 mins by gamma counting; conditions: in vivo; procedure, shortened: as §1
[38] = Biodistribution in NMRI mouse cerebrum at 3.7 MBq/mL, iv after 60 mins by gamma counting; conditions: in vivo, 1 h; procedure, shortened: as §1
[39] = Biodistribution in NMRI mouse cerebrum assessed per gram of tissue at 3.7 MBq/mL, iv after 2 mins by gamma counting; conditions: in vivo; procedure, shortened: as §1
[40] = Biodistribution in NMRI mouse cerebrum assessed per gram of tissue at 3.7 MBq/mL, iv after 60 mins by gamma counting; conditions: in vivo, 1 h; procedure, shortened: as §1
[41] = Drug level in NMRI mouse cerebrum assessed as standard uptake value at 3.7 MBq/mL, iv after 2 mins by gamma counting; conditions: in vivo; procedure, shortened: as §2
[42] = Drug level in NMRI mouse cerebrum assessed as standard uptake value at 3.7 MBq/mL, iv after 60 mins by gamma counting; conditions: in vivo, 1 h; procedure, shortened: as §2
Cerebellum [43] = experiment: Biodistribution in NMRI mouse cerebellum at 3.7 MBq/mL, iv after 2 mins by gamma counting; conditions: in vivo; procedure, shortened: as §1
Cerebellum [44] = experiment: Biodistribution in NMRI mouse cerebellum at 3.7 MBq/mL, iv after 60 mins by gamma counting; conditions: in vivo, 1 h; procedure, shortened: as §1
Cerebellum [45] = experiment: Biodistribution in NMRI mouse cerebellum assessed per gram of tissue at 3.7 MBq/mL, iv after 2 mins by gamma counting; conditions: in vivo; procedure, shortened: as §1
Cerebellum [46] = experiment: Biodistribution in NMRI mouse cerebellum assessed per gram of tissue at 3.7 MBq/mL, iv after 60 mins by gamma counting; conditions: in vivo, 1 h; procedure, shortened: as §1
Cerebellum [47] = experiment: Drug level in NMRI mouse cerebellum assessed as standard uptake value at 3.7 MBq/mL, iv after 2 mins by gamma counting; conditions: in vivo; procedure, shortened: as §2
Cerebellum [48] = experiment: Drug level in NMRI mouse cerebellum assessed as standard uptake value at 3.7 MBq/mL, iv after 60 mins by gamma counting; conditions: in vivo, 1 h; procedure, shortened: as §2
Blood [49] = experiment: Biodistribution in NMRI mouse blood at 3.7 MBq/mL, iv after 2 mins by gamma counting; conditions: in vivo; procedure, shortened: as §1
Blood [50] = experiment: Biodistribution in NMRI mouse blood at 3.7 MBq/mL, iv after 60 mins by gamma counting; conditions: in vivo, 1 h; procedure, shortened: as §1
Blood [51] = experiment: Biodistribution in NMRI mouse blood assessed per gram of tissue at 3.7 MBq/mL, iv after 2 mins by gamma counting; conditions: in vivo; procedure, shortened: as §1
Blood [52] = experiment: Biodistribution in NMRI mouse blood assessed per gram of tissue at 3.7 MBq/mL, iv after 60 mins by gamma counting; conditions: in vivo, 1 h; procedure, shortened: as §1
Blood [53] = experiment: Drug level in NMRI mouse blood assessed as standard uptake value at 3.7 MBq/mL, iv after 2 mins by gamma counting; conditions: in vivo; procedure, shortened: as §2
Blood [54] = experiment: Drug level in NMRI mouse blood assessed as standard uptake value at 3.7 MBq/mL, iv after 60 mins by gamma counting; conditions: in vivo, 1 h; procedure, shortened: as §2

## Cc1ccc2nc(-c3ccc([18F])cc3)sc2c1
[1]
  Drug uptake: 0.2%
[2]
  Drug uptake: 3.3%
Kidney [3]
  Drug uptake: 5.8%
Kidney [4]
  Drug uptake: 2.3%
Kidney [5]
  Drug uptake: 9.3%
Kidney [6]
  Drug uptake: 3.6%
Kidney [7]
  SUV: 3.4
Kidney [8]
  SUV: 1.4
Liver [9]
  Drug uptake: 24.8%
Liver [10]
  Drug uptake: 51.8%
Liver [11]
  Drug uptake: 12%
Liver [12]
  Drug uptake: 24.6%
Liver [13]
  SUV: 4.5
Liver [14]
  SUV: 9.2
[15]
  Drug uptake: 1.3%
[16]
  Drug uptake: 0.1%
[17]
  Drug uptake: 4%
[18]
  Drug uptake: 0.4%
[19]
  SUV: 1.5
[20]
  SUV: 0.2
Lung [21]
  Drug uptake: 3.6%
Lung [22]
  Drug uptake: 0.3%
Lung [23]
  Drug uptake: 14.4%
Lung [24]
  Drug uptake: 1.3%
Lung [25]
  SUV: 5.3
Lung [26]
  SUV: 0.5
Heart [27]
  Drug uptake: 0.9%
Heart [28]
  Drug uptake: 0.1%
Heart [29]
  Drug uptake: 5.4%
Heart [30]
  Drug uptake: 0.5%
Heart [31]
  SUV: 2
Heart [32]
  SUV: 0.2
Intestine [33]
  Drug uptake: 8.9%
Intestine [34]
  Drug uptake: 19.3%
Stomach [35]
  Drug uptake: 1.3%
Stomach [36]
  Drug uptake: 1.1%
[37]
  Drug uptake: 1.62%
[38]
  Drug uptake: 0.07%
[39]
  Drug uptake: 5.33%
[40]
  Drug uptake: 0.27%
[41]
  SUV: 1.97
[42]
  SUV: 0.1
Cerebellum [43]
  Drug uptake: 0.42%
Cerebellum [44]
  Drug uptake: 0.04%
Cerebellum [45]
  Drug uptake: 5.99%
Cerebellum [46]
  Drug uptake: 0.39%
Cerebellum [47]
  SUV: 2.21
Cerebellum [48]
  SUV: 0.15
Blood [49]
  Drug uptake: 5.7%
Blood [50]
  Drug uptake: 2.8%
Blood [51]
  Drug uptake: 2.2%
Blood [52]
  Drug uptake: 1.1%
Blood [53]
  SUV: 0.8
Blood [54]
  SUV: 0.4

Reference: ChEMBL document CHEMBL1154674, “Synthesis and evaluation of three 18F-labeled aminophenylbenzothiazoles as amyloid imaging agents” (J Med Chem, 2009)
